The term inhibition denotes how much of the control response was suppressed.

Active and inactive are the calls of the source. The calls are words filed in the database; no cut-off is given here.

Experimental findings from ChEMBL document CHEMBL2069227, “Cycloartane-type triterpenes from the leaves of Homonoia riparia with VEGF-induced angiogenesis inhibitory activity” (J Nat Prod, 2012) are described below.

Series [1] relates to Rattus norvegicus. Kind of series: Inhibition of VEGF-induced vascular permeability in intradermally dosed Sprague-Dawley rat assessed as reduction in extravasation of Evans blue dye by Miles assay. The class given is functional, organism-based. The procedure, abridged:
(§1)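 Male Sprague–Dawley rats (250–300 g) were anesthetized and shaved, then re-anesthetized 2–3 days later and given 150 μL 1% Evans blue i.v. After 15 min, 15 μL was injected intradermally: VEGF (100 ng/mL), compound (1, 5 or 10 μg/mL) in PBS, or PBS alone. Skin was dissected after 1 h, dye eluted with formamide at 56 °C, and OD read at 620 nm. n = 3 at 10 μg/mL.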

In series [2] the test system is HUVEC. The series can be described thus: Inhibition of VEGF-induced angiogenesis in HUVECs assessed as reduction in capillary-like tube formation on matrigel at 12.5 uM incubated for 6 hrs by fluorescence microscopy. The class given is functional. Conditions: Homo sapiens. The procedure, abridged: (§2)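 HUVECs were cultured to the supplier's standard protocol. 5 × 10^4 cells were plated on basement membrane extract in medium with VEGF (10 ng/mL), with or without compound, and incubated 6 h. Cells were stained with 2 μM Calcein AM in PBS for 30 min. Tubes were imaged by fluorescence microscopy and quantified by image analysis against untreated cultures. Means ± SD, n = 3.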

Series [3] relates to HUVEC. The series can be described thus: Toxicity in HUVECs at 25 uM. Conditions: human. The class given is cell-based.
In series [4] the test system is Rattus norvegicus. The series can be described thus: Inhibition of VEGF-induced vascular permeability in intradermally dosed Sprague-Dawley rat assessed as reduction in extravasation of Evans blue dye at 10 ug/ml by Miles assay. The format is functional. The procedure, abridged: as §1
Series [5] deals with HUVEC. Kind of series: Toxicity in HUVECs at 12.5 uM. The following applies: human. The format is cell-based.
In series [6] the test system is HUVEC. The series can be described thus: Inhibition of VEGF-induced angiogenesis in HUVECs assessed as reduction in capillary-like tube formation on matrigel at 25 uM incubated for 6 hrs by fluorescence microscopy. The class given is functional. Conditions: Homo sapiens. The procedure, abridged: as §2

Take `C=C(CC[C@@H](C)[C@H]1[C@@H](O)C[C@@]2(C)[C@@H]3C[C@@H](O)[C@H]4C(C)(C)[C@@H](O[C@@H]5OC[C@@H](O)[C@H](O)[C@H]5O)CC[C@@]45C[C@@]35CC[C@]12C)C(C)C` (relative stereo): in the series on Rattus norvegicus [1], the inhibition entry is “Dose-dependent effect”.
On the same count and under the same terms, for `C=C(CC[C@@H](C)[C@H]1[C@@H](O)C[C@@]2(C)[C@@H]3[C@@H](O)C[C@H]4C(C)(C)[C@@H](O[C@@H]5OC[C@@H](O)[C@H](O)[C@H]5O)CC[C@@]45C[C@@]35CC[C@]12C)C(C)C` the value was “Dose-dependent effect”; for `C=C(CC[C@@H](C)[C@H]1[C@@H](O)C[C@@]2(C)[C@@H]3C[C@@H](O)[C@H]4C(C)(C)[C@@H](O)CC[C@@]45C[C@@]35CC[C@]12C)C(C)C` (relative stereo), “inactive”.
For the compound `C=C(CC[C@@H](C)[C@H]1CC[C@@]2(C)[C@@H]3[C@@H](O)[C@@H](O)[C@H]4C(C)(C)[C@@H](O)CC[C@@]45C[C@@]35CC[C@]12C)C(C)C`, in the series on Rattus norvegicus [1], the inhibition entry is “inactive”.
With `C=C(CC[C@@H](C)[C@H]1[C@@H](O)C[C@@]2(C)[C@@H]3[C@@H](O)[C@@H](O)[C@H]4C(C)(C)[C@@H](O[C@@H]5OC[C@@H](O)[C@H](O)[C@H]5O)CC[C@@]45C[C@@]35CC[C@]12C)C(C)C`, the inhibition at 12.5 µM in the series with HUVEC [2] was determined as 28.5%. In addition, the Activity result with HUVEC [3] and in the series with HUVEC [5] was “Non-toxic” in each case. Also, in the series on Rattus norvegicus [4], the “inhibition (INH)” value stood at 64%. In addition, the inhibition entry in the series with Rattus norvegicus [1] is “Dose-dependent effect”. The inhibition at 25 µM in the series with HUVEC [6] came out at 59.5%.
With `C=C(CC[C@@H](C)[C@H]1CC[C@@]2(C)[C@@H]3[C@@H](O)[C@@H](O)[C@H]4C(C)(C)[C@@H](O[C@@H]5OC[C@@H](O)[C@H](O)[C@H]5O)CC[C@@]45C[C@@]35CC[C@]12C)C(C)C` (relative stereo), the inhibition result in the series on Rattus norvegicus [1] was “inactive”.
